# Assay outcomes: PubChem, The Scripps Research Institute Molecular Screening Center
# NPY-Y2 antag – antagonists of human neuropeptide Y receptor Y2; 0.99% of 140,000 active; P49146; NPY-Y2 expressing cells, antagonist mode; inhibition, % at 2.7 µM; AID 793; in the data active means inhibition above about 17%;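 further: 0% = vehicle with agonist challenge and 100% = reference antagonist with challenge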
# NPY1 pot ag – potentiates or activates human NPY-Y1 receptor; P25929; NPY-Y1 expressing cells, potentiator/agonist activation; activation, % at 3.6 µM; 0.37% of 220,000 active; in the data active means activation above about 33%, passing the limit was not always enough;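 further: cells stimulated with NPY at EC10 then isoproterenol at EC100; 0% = low agonist plus stimulus and 100% = saturating agonist plus stimulus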
# Target sequence (P25929 whole entry, looked up): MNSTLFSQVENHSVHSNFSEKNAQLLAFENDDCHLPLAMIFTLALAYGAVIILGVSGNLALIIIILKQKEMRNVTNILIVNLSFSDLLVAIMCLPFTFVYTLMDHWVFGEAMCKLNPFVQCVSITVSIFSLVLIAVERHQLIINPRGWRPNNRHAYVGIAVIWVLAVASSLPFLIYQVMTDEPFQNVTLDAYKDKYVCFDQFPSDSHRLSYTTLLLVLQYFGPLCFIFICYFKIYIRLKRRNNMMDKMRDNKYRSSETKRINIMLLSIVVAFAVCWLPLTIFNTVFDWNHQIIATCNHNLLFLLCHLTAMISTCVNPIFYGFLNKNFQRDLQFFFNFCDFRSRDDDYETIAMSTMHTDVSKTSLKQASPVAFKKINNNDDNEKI
# NPY2 pot ag – potentiates or activates human NPY-Y2 receptor; P49146; cells expressing NPY-Y2, potentiator/agonist read-out; activation, % at 3.6 µM; 0.45% of 220,000 active; AID 1359; in the data active means activation above about 27%;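 further: cells stimulated with NPY near EC25 plus isoproterenol at EC100; 0% = vehicle plus submaximal agonist and 100% = vehicle plus saturating agonist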
# NPY Y1 blocker – NPY-Y1 (human) receptor antagonism; inhibition, % at 3.6 µM; HEK293-CNG Y1 cells, membrane potential fluorescence; NPY at EC95, then isoproterenol; 1% of 200,000 active; P25929;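 active means inhibition above the campaign mean inhibition of all tested compounds plus 3 SD, cut at about 20% in these data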;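 further: 0% = DMSO wells given NPY plus isoproterenol and 100% = isoproterenol alone without NPY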
#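 Material: HEK293 Y1/CNG channel cell line | Also added: NPY (25 nM), isoproterenol (1 µM), Ro 20-1724 (25 µM) | Compound: One concentration, 3.6 µM, in 0.4% DMSO | Schedule: 3 h dye uptake, 1 h room-temperature compound, 45 min post-isoproterenol | Signal: Membrane-potential fluorescent dye readout | Read-out: % inhibition of NPY effect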
# An asterisk follows results filed as active; / = not tested or not shown. Shown are actives, neighbours in structure and some others; about 1.8% of the full set was active somewhere.
SMILES,NPY-Y2 antag,NPY1 pot ag,NPY2 pot ag,NPY Y1 blocker
CCCCNC(=O)c1onc(CSc2cc(C)cc(C)c2)c1C(=O)O,14,-29,-39,13
O=C(c1ccccc1F)N(NC(=O)C(O)(c1ccccc1)c1ccccc1)c1ccccc1,30*,-47,-2,39*
CN(C)CCCN(C(=O)c1sc2ccccc2c1Cl)c1nc2c(F)cccc2s1,18*,-39,-20,20*
Cc1ccccc1NC(=O)C(c1ccccc1)C1CCCC1 (stereo unspecified),23*,-19,-8,26*
OCCN(CC#CC(O)(c1ccccc1)c1ccccc1)CCO,/,-4,-3,/
O=C(Cc1ncc(C(F)(F)F)cc1Cl)NCCc1ccccc1,/,2,-17,5
O=C(c1ccccc1)N(NC(=O)C(O)(c1ccccc1)c1ccccc1)c1cccc(F)c1,31*,-44,-4,53*
O=C(NC1CCCC1)C(c1ccccc1)N(Cc1ccco1)C(=O)Cc1cccs1 (stereo unspecified),39*,-32,-23,77*
OC(COc1cccc2ccccc12)CN1CCCC1 (stereo unspecified),3,99*,94*,-15
CCOc1ccc(OCC(O)CNC2CCN(Cc3ccccc3)CC2)cc1 (stereo unspecified),19*,-82,-16,30*
COc1cc(/C=N/NC(=O)c2cccnc2)ccc1OC(=O)c1ccc2c(c1)OCO2,5,-6,-10,-5
COc1ccc(NC(=S)NNC(=S)Nc2cccc(C(F)(F)F)c2)cc1,/,43*,27,/
CCN1CCN(c2oc(COc3ccc(Cl)cc3)nc2C#N)CC1,/,-18,-46,/
CC1CCC(C(C)C)C(OCC(O)CNC(C)C)C1 (stereo unspecified),/,107*,98*,/
O=C(NCCN1CCCCCC1)C1CCCN1S(=O)(=O)c1cccc2nsnc12 (stereo unspecified),/,-19,-32,/
Cc1cc(C)n(-c2nnc(C)n2/N=C/c2cc(Br)ccc2OCc2ccccc2)n1,32*,3,-15,7
C/C(=N\NC(=O)c1nn(C)cc1Br)c1ccc(NC(=O)c2ccncc2)cc1,2,-5,-4,1
CC(=O)N1CCN(c2ccc(NC(=O)c3ccc(N4CCCC4)c([N+](=O)[O-])c3)cc2Cl)CC1,1,-9,-18,0
NC(=O)COC(=O)c1ccccc1OCc1ccc(Cl)cc1,/,4,-1,-2
COc1ccc(C2=Nn3c(nnc3-c3ccccc3OC)SC2)cc1OC,30*,-75,-32,30*
C=CCNC(=O)c1onc(CSc2cccc3ccccc23)c1C(=O)O,8,-11,-31,12
O=C1c2ccccc2C(=O)N1CCCCCc1nc(-c2ccccc2)no1,12,-19,-5,22*
Nc1c(C(=O)Nn2cnnc2)cc([N+](=O)[O-])cc1[N+](=O)[O-],5,9,-9,1
CCN(CC)CCn1c(=N)n(CC(=O)c2ccc(Br)s2)c2ccccc21,/,-26,-33,/
CC(=O)N(C(C)=O)c1ncc2c([nH]c3ccccc32)c1C#N,-1,-2,1,-7
SMILES,NPY-Y2 antag,NPY1 pot ag,NPY2 pot ag,NPY Y1 blocker
Cc1c(C(=O)N/N=C/c2ccc(N3CCOCC3)cc2)nc2ccccn12,/,-3,7,2
CCN(NC(=O)C(O)(c1ccc(F)cc1)c1ccc(F)cc1)C(=O)c1ccccc1,25*,-20,-26,23*
Clc1cccc(Nc2nc(-c3cccnc3)cs2)c1,/,47*,30*,-13
Cc1nc2n(COCCO)cnn2c(=O)c1Br,/,-8,-2,1
COc1cc(/C=N/N2C(=O)c3ccccc3NC2(C)c2cccc([N+](=O)[O-])c2)cc(Br)c1O (stereo unspecified),17*,-2,1,3
CCc1ccc(-c2nc(CN3CCC(C(=O)N4CCN(c5ccccc5)CC4)CC3)c(C)o2)cc1,31*,-75,-28,47*
COC(=O)CSc1nnc(-c2ccc(NS(=O)(=O)c3ccccc3)cc2)o1,-2,40*,91*,-18
CCN(CC)CC(C)(C)NS(=O)(=O)c1ccc(Cl)cc1,2,5,-2,4
CC/C(=N\Nc1ccccc1[N+](=O)[O-])c1ccc(O)cc1,/,74*,47*,-12
Cc1ccc(-c2nc(N)c3c(-c4ccc(C)cc4)nn(C(C)(C)C)c3n2)cc1,1,14,-3,3
CCC(=O)Nc1ccccc1C(=O)OC(c1ccccc1)c1ccccc1,24*,-24,-4,27*
COc1cc(NC(=S)NC(=O)C(C)C)ccc1NC(=O)c1cc2ccccc2o1,/,13,8,1
O=C(CSc1nnc2ccc(-c3ccncc3)nn12)c1cccs1,/,1,1,2
CSc1nc(-c2ccc(C)cc2)nc(N)c1C#N,/,-25,-10,/
CC1(C)c2ssc(=S)c2-c2ccccc2N1C(=O)CSC1=NCCS1,-4,39,34*,-5
CC(Nc1nc(-c2ccccc2)nc2ccccc12)c1ccccc1 (stereo unspecified),/,-14,-3,3
CCCCCCOc1ccc(/C(N)=N/O)cc1,3,84*,99*,-11
O=S(=O)(NCc1ccc2c(c1)OCO2)c1ccc2oc3ccccc3c2c1,19*,-67,-35,21*
COC(=O)/C(=C/c1cn(C)c2ccccc12)[N+](=O)[O-],1,20,2,-6
Cc1cc(/C=N/NC(=O)Cn2c3ccccc3c(=O)c3ccccc32)c(C)n1-c1ccccc1,3,50*,50*,-13
c1ccc(-c2nc(-n3nc4ccccc4n3)nc3ccccc23)cc1,27*,-18,-30,-2
Nc1nc(-c2ccccc2)c(N=Nc2cccc3ccccc23)s1,-13,111*,97*,-29
COc1ccc(-c2noc(COc3ccc4c(c3)OCO4)n2)cc1OC,12,-23,-23,26*
CC1CC(C)CN(C(=O)c2ccc3c(c2NCCO)C(=O)c2ccccc2C3=O)C1 (stereo unspecified),-9,55*,49*,-18
OCCNCc1cc(Br)ccc1OCc1ccc(Cl)cc1Cl,28*,-94,-47,43*
SMILES,NPY-Y2 antag,NPY1 pot ag,NPY2 pot ag,NPY Y1 blocker
CCCn1c(=N)n(CC(O)c2ccc(C)cc2)c2ccccc21 (stereo unspecified),/,-12,-29,/
OCCCNc1nc(-c2ccccc2)nc2c1oc1ccccc12,/,7,16,/
O=C(c1ccc(-c2cc(Cl)ccc2Cl)o1)N1CCOCC1,/,-12,-9,20*
Cc1ccc(CNC(=O)/C=C/c2ccccc2Cl)cc1,12,-25,-14,31*
CCNc1nc(NC(C)(C)C)nc(N2CCCCC2)n1,/,50*,30*,-3
Cc1ccc(NC(=O)C(Nc2ccccc2)c2ccccc2)cc1 (stereo unspecified),4,-8,8,-2
Nc1c(-c2ccccc2)cnn1-c1cccc(C(F)(F)F)c1,2,8,6,-4
COc1ccc(OCCCNCCc2ccccc2)cc1,/,0,-11,21*
